From ChEMBL document CHEMBL2046315, “Design, synthesis and structure-activity relationships of 5-alkylaminolquinolines as a novel series of CRF1 receptor antagonists” (Bioorg Med Chem Lett, 2012)
pIC50: −log10 of the molar value.

Tests used:
[1] = biological target: T1, Corticotropin-releasing factor receptor 1 (Homo sapiens, UniProt P34998); assay: Displacement of [125I]-CRF from human CRF1 receptor expressed in HEK293 cells after 2 hrs by scintillation proximity assay; format: cell-based
T1 sequence (P34998 whole entry): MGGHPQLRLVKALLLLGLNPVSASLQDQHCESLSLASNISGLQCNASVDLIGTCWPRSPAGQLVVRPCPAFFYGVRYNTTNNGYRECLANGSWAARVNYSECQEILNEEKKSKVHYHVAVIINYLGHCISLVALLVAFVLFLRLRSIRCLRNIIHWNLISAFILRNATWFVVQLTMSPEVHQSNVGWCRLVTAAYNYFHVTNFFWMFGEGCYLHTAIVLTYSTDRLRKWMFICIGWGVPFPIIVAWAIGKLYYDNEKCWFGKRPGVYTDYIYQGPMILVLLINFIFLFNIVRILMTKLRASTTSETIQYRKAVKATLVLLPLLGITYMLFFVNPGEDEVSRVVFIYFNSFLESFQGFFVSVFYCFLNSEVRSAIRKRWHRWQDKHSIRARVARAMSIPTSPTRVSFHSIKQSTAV
Procedure, shortened: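 Membranes (5 µg/well) with WGA-coated SPA beads and 0.1 nM [125I]-human/rat CRF. Assay buffer is phosphate-buffered saline with 10 mM MgCl2, 2 mM EGTA, 1.5% BSA and protease inhibitors, pH 7.0. Nonspecific binding defined with 0.4 µM sauvagine. Incubated over 2 h at room temperature and counted after centrifugation. Specific binding expressed as % of total; IC50 from concentration-response curve.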

[2] = biological target: T1, Corticotropin-releasing factor receptor 1; assay: Antagonist activity at human CRF1 receptor expressed in HEK293 cells assessed as inhibition of CRF-stimulated intracellular cAMP accumulation preincubated for 30 mins measured after 30 mins by enzyme immunoassay; format: functional, cell-based
Procedure, shortened: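 Cells seeded at 5 × 10^4/well in DMEM with 0.1% FBS and 1 mM IBMX, pre-incubated 30 min, then test compound added for 30 min at 37 °C. Stimulation with 1 nM human/rat CRF for 30 min at 37 °C, followed by cell lysis. cAMP measured by EIA, basal (no CRF) subtracted, expressed as % of total production. IC50 from concentration-response curve.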

Compound	pIC50 [1]	pIC50 [2]
CCCN(CCC)c1cccc2nc(Oc3c(OC)cc(COC)cc3OC)c(C)cc12	6.86	6.79
COCc1cc(OC)c(Oc2nc3cccc(N(CC4CCOCC4)CC4CC4)c3cc2C)c(OC)c1	6.12	
CCN(CC1CCOCC1)c1cccc2nc(Oc3c(OC)cc(COC)cc3OC)c(C)cc12	6.19	
COCc1cc(OC)c(Oc2nc3cccc(N(CC4CC4)C4CCOCC4)c3cc2C)c(OC)c1	6.80	
CCN(c1cccc2nc(Oc3c(OC)cc(COC)cc3OC)c(C)cc12)C1CCOCC1	6.49	
CCC(CC)Nc1cccc2nc(Oc3c(OC)cc(COC)cc3OC)c(C)cc12	< 6.00	
COCc1cc(OC)c(Oc2nc3cccc(NC4CCCCC4)c3cc2C)c(OC)c1	< 6.00	
CCN(Cc1ccncc1)c1cccc2nc(Oc3c(OC)cc(COC)cc3OC)c(C)cc12	< 6.00	
CCN(CC)c1cccc2nc(Oc3c(OC)cc(COC)cc3OC)c(C)cc12	7.15	6.78
Cc1cc(C)c(Nc2nc3cccc(N(CC4CC4)CC4CC4)c3cc2C)c(C)c1	7.12	
Cc1cc(C)c(Nc2nc3cccc(N(CC4CCOCC4)CC4CC4)c3cc2C)c(C)c1	6.13	
Cc1cc(C)c(Nc2nc3cccc(N(CC4CC4)C4CCOCC4)c3cc2C)c(C)c1	7.05	6.59
CCCN(CCC)c1cccc2nc(Nc3c(OC)cc(COC)cc3OC)c(C)cc12	6.33	
CCCN(CCC)c1cccc2nc(Nc3c(OC)cc(OC)cc3OC)c(C)cc12	< 6.00	

Further lines, results first:

pIC50 [1]	pIC50 [2]	Compound
7.10		CCCN(CCC)c1cccc2nc(Oc3c(C)cc(C)cc3C)c(C)cc12
6.81	6.25	CCCN(CCC)c1cccc2nc(Nc3c(C)cc(C)cc3C)c(C)nc12
6.71		CCCC(CCC)Nc1cccc2nc(Nc3c(C)cc(C)cc3C)c(C)nc12
7.00	6.33	CCCN(CCC)c1cccc2nc(Nc3c(C)cc(C)cc3C)c(=O)[nH]c12
6.17		CCCN(CCC)c1cccc2nc(Nc3c(C)cc(C)cc3C)c(=O)n(C)c12
< 6.00		CCCN(CCC)c1cccc2nc(N(C)c3c(C)cc(C)cc3C)c(=O)n(C)c12
7.06	6.43	CCCN(CCC)c1cccc2nc(Nc3c(C)cc(C)cc3C)c(C)cc12
